pIC50: −log10 of the molar value. The source made the active and inactive calls. The calls are words filed in the database; no cut-off is given here.
Experiments:
[1] = target: Baculoviral IAP repeat-containing protein 2 (Homo sapiens) (UniProt Q13490); assay: Induction of cIAP1 degradation in human MM1.S cells assessed as remaining protein level at 0.1 uM incubated for 16 hrs by western blot analysis; type: cell-based
Outline: (§1)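 Lysed, run on SDS-PAGE and transferred to PVDF. Probed with primary antibodies overnight at 4 °C, then HRP secondaries, with ECL detection. Band densitometry normalized to loading control and to DMSO-treated cells. Averages of at least three independent experiments.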

HEL = assay: Cytotoxicity against human HEL cells assessed as reduction in cell viability measured after 96 hrs in presence of TNF-alpha by CellTiter-Glo luminescent assay; type: functional, cell-based
Outline: (§2)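 Cells kept in RPMI-1640 with 10% FBS, 1% penicillin/streptomycin and 1% L-glutamine at 37 °C, 5% CO2. Seeded with compounds and incubated 96 h at 37 °C with TNF-α at 1 ng/mL. Viability read by CellTiter-Glo luminescence and normalized to DMSO-treated control. Mean ± SD of biological triplicates.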

[2] = target: Baculoviral IAP repeat-containing protein 3 (Homo sapiens) (UniProt Q13489); assay: Induction of cIAP2 degradation in human MM1.S cells at 1 uM incubated for 16 hrs by western blot analysis; type: cell-based
Outline: as §1, with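 “MM.1S cells treated 16 h at the stated concentration. Lysed,” for “Lysed,”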

SUD4 = assay: Cytotoxicity against human SU-DHL-4 cells assessed as reduction in cell viability measured after 96 hrs in presence of TNF-alpha by CellTiter-Glo luminescent assay; type: functional, cell-based; conditions: SU-DHL-4, 96 h; outline: as §2
[3] = target: von Hippel-Lindau disease tumor suppressor (Homo sapiens) (UniProt P40337); assay: Induction of VHL19 degradation in human MM1.S cells at 1 uM incubated for 16 hrs by western blot analysis; type: cell-based
Outline: as §1, with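 “MM.1S cells treated 16 h at the stated concentration. Lysed,” for “Lysed,”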

SU-DHL-6 = assay: Cytotoxicity against human SU-DHL-6 cells assessed as reduction in cell viability measured after 96 hrs in presence of TNF-alpha by CellTiter-Glo luminescent assay; type: functional, cell-based; conditions: SU-DHL-6, 96 h
Outline: (§3)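 Cells seeded with compound at indicated concentrations ± TNF-α 1 ng/mL, incubated 96 h at 37 °C; viability by CellTiter-Glo luminescence, normalized to DMSO control; mean ± SD of biological triplicates. NCI-H929 cultured in RPMI-1640/10% FBS with 2-mercaptoethanol and sodium pyruvate; other lines in RPMI-1640/10% FBS, 37 °C, 5% CO2.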

[4] = target: E3 ubiquitin-protein ligase XIAP (Homo sapiens) (UniProt P98170); assay: Induction of XIAP degradation in human MM1.S cells at 1 uM incubated for 16 hrs by western blot analysis; type: cell-based
Outline: as §1, with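 “MM.1S cells treated 16 h at the stated concentration. Lysed,” for “Lysed,”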

JJN-3 = assay: Cytotoxicity against human JJN-3 cells assessed as reduction in cell viability measured after 96 hrs in presence of TNF-alpha by CellTiter-Glo luminescent assay; type: functional, cell-based; conditions: JJN-3, 96 h; outline: as §2
DB = assay: Cytotoxicity against human DB cells assessed as reduction in cell viability measured after 96 hrs in presence of TNF-alpha by CellTiter-Glo luminescent assay; type: functional, cell-based; outline: as §2
[5] = target: von Hippel-Lindau disease tumor suppressor (Homo sapiens) (UniProt P40337); assay: Induction of VHL30 degradation in human MM1.S cells at 1 uM incubated for 16 hrs by western blot analysis; type: cell-based
Outline: as §1, with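 “MM.1S cells treated 16 h at the stated concentration. Lysed,” for “Lysed,”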

NCI-H929 = assay: Cytotoxicity against human NCI-H929 cells assessed as reduction in cell viability measured after 96 hrs in presence of TNF-alpha by CellTiter-Glo luminescent assay; type: functional, cell-based; conditions: NCI-H929, 96 h; outline: as §3
[6] = target: von Hippel-Lindau disease tumor suppressor (Homo sapiens) (UniProt P40337); assay: Induction of VHL30 degradation in human MM1.S cells assessed as remaining protein level at 0.1 uM incubated for 16 hrs by western blot analysis; type: cell-based
Outline: as §1, with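 “MM.1S cells treated 16 h at the stated concentration. Lysed,” for “Lysed,”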

[7] = target: Baculoviral IAP repeat-containing protein 2 (Homo sapiens) (UniProt Q13490); assay: Induction of cIAP1 degradation in human MM1.S cells at 1 uM incubated for 16 hrs by western blot analysis; type: cell-based
Outline: as §1, with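 “MM.1S cells treated 16 h at the stated concentration. Lysed,” for “Lysed,”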

RPMI-8226 = assay: Cytotoxicity against human RPMI-8226 cells assessed as reduction in cell viability measured after 96 hrs in presence of TNF-alpha by CellTiter-Glo luminescent assay; type: functional, cell-based; conditions: RPMI-8226, 96 h; outline: as §2
MOLM-13 = assay: Cytotoxicity against human MOLM-13 cells assessed as reduction in cell viability measured after 96 hrs in presence of TNF-alpha by CellTiter-Glo luminescent assay; type: functional, cell-based; conditions: MOLM-13, 96 h; outline: as §2
K562 = assay: Cytotoxicity against human K562 cells assessed as reduction in cell viability measured after 96 hrs in presence of TNF-alpha by CellTiter-Glo luminescent assay; type: functional, cell-based; conditions: K562, 96 h; outline: as §2
[8] = target: Baculoviral IAP repeat-containing protein 3 (Homo sapiens) (UniProt Q13489); assay: Induction of cIAP2 degradation in human MM1.S cells assessed as remaining protein level at 0.1 uM incubated for 16 hrs by western blot analysis; type: cell-based; outline: as §1
[9] = target: von Hippel-Lindau disease tumor suppressor (Homo sapiens) (UniProt P40337); assay: Induction of VHL degradation in human MM1.S cells at 100 nM incubated for 3 hrs by diaPASEF-based analysis; type: cell-based
Outline: (§4)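 MM.1S cells exposed to DMSO or 0.1 μM compound for 3 h, then washed with PBS and snap-frozen. Lysed in 8 M urea/EPPS pH 8.5 buffer. 50 μg protein reduced, alkylated, precipitated, then digested with LysC and trypsin. Analysed by diaPASEF on timsTOF Pro2. Missing values imputed from a Gaussian distribution; log2 fold change versus DMSO with limma statistics.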

[10] = target: Cereblon/Ikaros (Homo sapiens) (UniProt Q96SW2+Q13422); assay: PROTAC activity at CRBN/IKZF1 in human MM1.S cells assessed as induction of IKZF1 degradation at 100 nM incubated for 3 hrs by diaPASEF-based analysis; type: cell-based; outline: as §4
[11] = target: Protein cereblon/E3 ubiquitin-protein ligase XIAP (Homo sapiens) (UniProt P98170+Q96SW2); assay: PROTAC activity at CRBN/IAP in human MM1.S cells assessed as induction of XIAP degradation at 0.1 uM incubated for 3 hrs by diaPASEF-based proteomics analysis; type: cell-based; outline: as §4
[12] = target: Protein cereblon-IAP (Homo sapiens) (UniProt P98170+Q13489+Q13490+Q96SW2); assay: PROTAC activity at CRBN/IAP in human MM1.S cells assessed as induction of CRBN degradation at 100 nM incubated for 3 hrs by diaPASEF-based analysis; type: cell-based; outline: as §4
[13] = target: Protein cereblon/Zinc finger protein Aiolos (Homo sapiens) (UniProt Q96SW2+Q9UKT9); assay: PROTAC activity at CRBN/IKZF3 in human MM1.S cells assessed as induction of IKZF3 degradation at 100 nM incubated for 3 hrs by diaPASEF-based analysis; type: cell-based; outline: as §4
[14] = target: Protein cereblon/Baculoviral IAP repeat-containing protein 2 (Homo sapiens) (UniProt Q13490+Q96SW2); assay: PROTAC activity at CRBN/IAP in human MM1.S cells assessed as induction of cIAP1 degradation at 100 nM incubated for 3 hrs by diaPASEF-based analysis; type: cell-based; outline: as §4
[15] = target: Protein cereblon/Baculoviral IAP repeat-containing protein 3 (Homo sapiens) (UniProt Q13489+Q96SW2); assay: PROTAC activity at CRBN/IAP in human MM1.S cells assessed as induction of cIAP2 degradation at 100 nM incubated for 3 hrs by diaPASEF-based analysis; type: cell-based; outline: as §4
[16] = target: E3 ubiquitin-protein ligase XIAP (Homo sapiens) (UniProt P98170); assay: Induction of XIAP degradation in human MM1.S cells at 100 nM incubated for 3 hrs by diaPASEF-based analysis; type: cell-based; outline: as §4
[17] = target: Baculoviral IAP repeat-containing protein 2 (Homo sapiens) (UniProt Q13490); assay: Induction of cIAP1 degradation in human MM1.S cells at 100 nM incubated for 3 hrs by diaPASEF-based analysis; type: cell-based; outline: as §4

Chain of von Hippel-Lindau disease tumor suppressor (Homo sapiens) (P40337 whole entry, looked up): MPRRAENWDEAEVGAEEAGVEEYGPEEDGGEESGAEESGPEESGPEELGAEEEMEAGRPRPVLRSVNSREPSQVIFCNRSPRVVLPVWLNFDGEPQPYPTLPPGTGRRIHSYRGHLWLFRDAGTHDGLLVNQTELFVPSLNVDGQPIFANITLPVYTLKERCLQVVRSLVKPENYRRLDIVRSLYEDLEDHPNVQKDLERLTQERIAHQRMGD
Chain of Baculoviral IAP repeat-containing protein 2 (Homo sapiens) (Q13490 whole entry): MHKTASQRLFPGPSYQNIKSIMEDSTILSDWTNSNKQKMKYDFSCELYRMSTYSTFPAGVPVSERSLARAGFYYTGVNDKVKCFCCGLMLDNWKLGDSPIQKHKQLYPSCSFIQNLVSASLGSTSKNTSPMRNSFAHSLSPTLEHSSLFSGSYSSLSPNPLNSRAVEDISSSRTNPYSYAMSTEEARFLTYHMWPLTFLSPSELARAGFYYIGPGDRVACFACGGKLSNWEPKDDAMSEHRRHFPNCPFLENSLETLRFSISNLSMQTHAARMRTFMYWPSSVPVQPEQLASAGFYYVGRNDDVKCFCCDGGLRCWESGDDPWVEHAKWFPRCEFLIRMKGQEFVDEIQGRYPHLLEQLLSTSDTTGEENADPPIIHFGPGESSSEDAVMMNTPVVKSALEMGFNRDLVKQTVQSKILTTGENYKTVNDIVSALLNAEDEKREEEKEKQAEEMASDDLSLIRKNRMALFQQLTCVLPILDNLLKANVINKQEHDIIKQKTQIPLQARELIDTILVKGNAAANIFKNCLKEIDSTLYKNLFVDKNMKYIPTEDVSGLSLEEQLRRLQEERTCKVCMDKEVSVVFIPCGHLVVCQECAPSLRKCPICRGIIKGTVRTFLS
Chain of E3 ubiquitin-protein ligase XIAP (Homo sapiens) (P98170 whole entry): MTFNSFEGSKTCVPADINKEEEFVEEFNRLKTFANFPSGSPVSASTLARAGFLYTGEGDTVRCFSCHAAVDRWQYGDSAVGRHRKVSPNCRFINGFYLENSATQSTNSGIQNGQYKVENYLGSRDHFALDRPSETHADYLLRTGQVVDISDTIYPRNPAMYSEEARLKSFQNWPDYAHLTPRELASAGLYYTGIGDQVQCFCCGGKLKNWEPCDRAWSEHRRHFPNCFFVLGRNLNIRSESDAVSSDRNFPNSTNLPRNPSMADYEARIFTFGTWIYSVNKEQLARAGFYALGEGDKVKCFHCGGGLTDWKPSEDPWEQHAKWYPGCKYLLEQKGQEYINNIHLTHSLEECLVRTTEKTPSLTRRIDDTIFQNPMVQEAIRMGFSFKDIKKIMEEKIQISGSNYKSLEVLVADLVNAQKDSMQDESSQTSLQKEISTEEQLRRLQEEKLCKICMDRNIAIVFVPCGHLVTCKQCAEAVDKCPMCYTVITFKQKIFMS
Chain of Baculoviral IAP repeat-containing protein 3 (Homo sapiens) (Q13489 whole entry): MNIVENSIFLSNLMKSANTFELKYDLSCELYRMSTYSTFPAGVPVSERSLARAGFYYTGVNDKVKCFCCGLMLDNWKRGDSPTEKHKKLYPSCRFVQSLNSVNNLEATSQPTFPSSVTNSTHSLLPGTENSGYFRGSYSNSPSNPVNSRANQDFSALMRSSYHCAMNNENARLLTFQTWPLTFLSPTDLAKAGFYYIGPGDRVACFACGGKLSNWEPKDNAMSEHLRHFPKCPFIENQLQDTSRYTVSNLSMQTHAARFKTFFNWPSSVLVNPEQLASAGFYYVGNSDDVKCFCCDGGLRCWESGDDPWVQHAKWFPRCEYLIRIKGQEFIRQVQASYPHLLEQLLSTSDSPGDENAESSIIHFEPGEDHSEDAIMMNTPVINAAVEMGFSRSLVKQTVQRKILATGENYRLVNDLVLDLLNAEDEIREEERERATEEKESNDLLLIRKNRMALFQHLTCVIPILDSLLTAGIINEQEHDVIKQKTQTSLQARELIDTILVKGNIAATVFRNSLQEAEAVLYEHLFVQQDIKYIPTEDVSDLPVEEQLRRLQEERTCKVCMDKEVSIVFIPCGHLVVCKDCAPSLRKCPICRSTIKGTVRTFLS
Chain of Protein cereblon-IAP (Homo sapiens) (P98170 whole entry, looked up): as the sequence (P98170 whole entry) above
Chain of Protein cereblon-IAP (Homo sapiens) (Q13489 whole entry, looked up): as the sequence (Q13489 whole entry) above
Chain of Protein cereblon-IAP (Homo sapiens) (Q13490 whole entry, looked up): as the sequence (Q13490 whole entry) above
Chain of Protein cereblon-IAP (Homo sapiens) (Q96SW2 whole entry, looked up): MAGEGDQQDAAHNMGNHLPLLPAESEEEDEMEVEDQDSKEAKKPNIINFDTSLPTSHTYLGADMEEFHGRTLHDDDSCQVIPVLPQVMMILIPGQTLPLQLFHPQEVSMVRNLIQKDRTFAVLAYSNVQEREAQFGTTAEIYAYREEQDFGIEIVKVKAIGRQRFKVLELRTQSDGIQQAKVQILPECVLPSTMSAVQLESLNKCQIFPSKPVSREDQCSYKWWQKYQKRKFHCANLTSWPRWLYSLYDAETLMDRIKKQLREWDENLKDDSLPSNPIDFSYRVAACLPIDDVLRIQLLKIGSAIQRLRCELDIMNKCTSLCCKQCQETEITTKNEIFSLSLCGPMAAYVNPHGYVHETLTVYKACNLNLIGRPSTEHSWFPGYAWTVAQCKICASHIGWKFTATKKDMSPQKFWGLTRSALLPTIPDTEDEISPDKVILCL
Chain of Protein cereblon/E3 ubiquitin-protein ligase XIAP (Homo sapiens) (P98170 whole entry, looked up): as the sequence (P98170 whole entry) above
Chain of Protein cereblon/E3 ubiquitin-protein ligase XIAP (Homo sapiens) (Q96SW2 whole entry, looked up): as the sequence (Q96SW2 whole entry, looked up) above
Chain of Protein cereblon/Baculoviral IAP repeat-containing protein 3 (Homo sapiens) (Q13489 whole entry, looked up): as the sequence (Q13489 whole entry) above
Chain of Protein cereblon/Baculoviral IAP repeat-containing protein 3 (Homo sapiens) (Q96SW2 whole entry, looked up): as the sequence (Q96SW2 whole entry, looked up) above
Chain of Protein cereblon/Zinc finger protein Aiolos (Homo sapiens) (Q96SW2 whole entry, looked up): as above
Chain of Protein cereblon/Zinc finger protein Aiolos (Homo sapiens) (Q9UKT9 whole entry, looked up): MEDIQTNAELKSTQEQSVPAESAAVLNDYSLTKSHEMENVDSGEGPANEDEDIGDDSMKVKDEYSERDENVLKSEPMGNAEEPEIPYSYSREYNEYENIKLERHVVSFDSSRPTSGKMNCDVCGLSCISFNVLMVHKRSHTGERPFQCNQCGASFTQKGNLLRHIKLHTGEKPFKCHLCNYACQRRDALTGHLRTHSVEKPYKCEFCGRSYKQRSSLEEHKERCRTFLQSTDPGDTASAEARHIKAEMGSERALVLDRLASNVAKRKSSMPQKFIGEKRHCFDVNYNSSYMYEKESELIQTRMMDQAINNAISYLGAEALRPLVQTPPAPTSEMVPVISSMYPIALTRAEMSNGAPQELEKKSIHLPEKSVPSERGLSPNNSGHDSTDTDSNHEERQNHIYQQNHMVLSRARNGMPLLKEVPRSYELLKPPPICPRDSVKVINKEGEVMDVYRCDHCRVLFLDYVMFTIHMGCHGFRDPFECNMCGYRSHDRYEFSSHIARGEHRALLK
Chain of Protein cereblon/Baculoviral IAP repeat-containing protein 2 (Homo sapiens) (Q13490 whole entry, looked up): as the sequence (Q13490 whole entry) above
Chain of Protein cereblon/Baculoviral IAP repeat-containing protein 2 (Homo sapiens) (Q96SW2 whole entry, looked up): as the sequence (Q96SW2 whole entry, looked up) above

SMILES: Cc1ncsc1-c1ccc(CNC(=O)[C@@H]2C[C@@H](O)CN2C(=O)[C@@H](NC(=O)C2(C#N)CC2)C(C)(C)C)cc1
- Activity [1]: 95%
- pIC50 (HEL): < 5.00
- Activity [2]: inactive
- pIC50 (SUD4): < 5.00
- Activity [3]: inactive
- pIC50 (SU-DHL-6): < 5.00
- Activity [4]: inactive
- pIC50 (JJN-3): < 5.00
- pIC50 (DB): < 5.00
- Activity [5]: inactive
- pIC50 (NCI-H929): < 5.00
- Activity [6]: 95%
- Activity [7]: inactive
- pIC50 (RPMI-8226): < 5.00
- pIC50 (MOLM-13): < 5.00
- pIC50 (K562): < 5.00
- Activity [8]: 81%

SMILES: CN[C@@H](C)C(=O)N[C@H](C(=O)N1C[C@@H](Oc2cccc(OCCCCCCOCCCCCCOCCCCCCNc3cccc4c3C(=O)N(C3CCC(=O)NC3=O)C4=O)c2)C[C@H]1C(=O)N[C@@H]1CCCc2ccccc21)C1CCCCC1 (stereo partly specified)
- Activity [9]: inactive
- Activity [10]: inactive
- Activity [11]: Active
- Activity [12]: inactive
- Activity [13]: inactive
- Activity [14]: inactive
- Activity [15]: inactive

SMILES: CN[C@@H](C)C(=O)N[C@@H](C(=O)N1CCC[C@H]1C(=O)N[C@@H]1c2ccccc2C[C@@H]1OCC#CC#CCO[C@H]1Cc2ccccc2[C@H]1NC(=O)[C@@H]1CCCN1C(=O)[C@H](NC(=O)[C@H](C)NC)C1CCCCC1)C1CCCCC1
- Activity [16]: inactive
- Activity [17]: Active

From ChEMBL document CHEMBL5338733, “Heterobifunctional Ligase Recruiters Enable pan-Degradation of Inhibitor of Apoptosis Proteins” (J Med Chem, 2023)
